In the array DNA melting data of Ke et al. (doi:10.1101/2024.01.08.574731) one finds Tm and folding enthalpy data, which are given here for 74 sequences.

Data set [1] in a line: melting temperature; fluorescence melt of hairpins on a sequencing array, two-state fit, raised by 9.35 °C to match UV melts. Conditions: sodium 0.088 M. A digest of the protocol:
(§1)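 Cy3 signals were normalised both to pre-quench Cy3 and to control constructs. They came from library hairpins carrying annealed Cy3 and quencher oligos on a sequenced MiSeq flow cell, imaged in 50 mM Na-HEPES pH 8.0, 25 mM NaCl, in 2.5 °C steps up to 60 °C. Bootstrapped two-state fits gave melting temperature and folding enthalpy, and four replicates were combined by inverse variance. Fitted temperatures were then raised by 9.35 °C to match UV melts.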

Data set [2] can be described thus: folding enthalpy; higher = less favourable; fluorescence melt of hairpins on a sequencing array, two-state fit. The settings on record: sodium 0.088 M. A digest of the protocol:
as §1

With GATCTTGGACAAGATC ((((((....)))))), the Tm in data set [1] stood at 50.8 °C. The folding enthalpy in data set [2] is -41.8 kcal/mol.
The like results for GATCAACGGGTTGATC ((((((....)))))) were, in that order, 56.8 °C and -36.7 kcal/mol.
The like results for GATCTACACTTAGATC ((((((....)))))) were, in that order, 43.4 °C and -44.7 kcal/mol.
GTACATCGAAAGATTTAC (((.(((....))).))): the Tm in data set [1] is 35 °C. In data set [2], the folding enthalpy is -17.8 kcal/mol.
The like results for GGCACCGAAAGGTCGCC ((((((....))).))) were, in that order, 59.4 °C and -35.6 kcal/mol.
The like results for GATCCTCTGAGGATC ((((((...)))))) were, in that order, 51.9 °C and -33 kcal/mol.
As for GCCTTCTCGAAAGAGGGC (((..(((....)))))), the Tm in data set [1] worked out at 44.3 °C. For the same sequence, the folding enthalpy in data set [2] is -23.8 kcal/mol.
The like results for GAGCGTGGAAACGCGCTC (((((.(....).))))) were, in that order, 66.7 °C and -21.7 kcal/mol.
As for GGATGCGAAAGCAGGTCC ((((((....)))..))), the Tm in data set [1] stood at 37.7 °C. The folding enthalpy in data set [2] was -11.8 kcal/mol.
The like results for GAGTCAGGAAACTGACCC (.(((((....))))).) were, in that order, 40.5 °C and -13.4 kcal/mol.
Take GCTTGGCGAAAGCCGCGC ((..(((....)))..)): the Tm in data set [1] was 57.6 °C. Moreover, the folding enthalpy in data set [2] is -15.6 kcal/mol.
The like results for GCCCGGGGAAACCCGGAC (.(((((....))))).) were, in that order, 51.3 °C and -13.4 kcal/mol.
In the case of GTCGACGAAAGTCGAGAC ((((((....)))..))), the Tm in data set [1] came out at 51.9 °C. For the same sequence, the folding enthalpy in data set [2] is -9.56 kcal/mol.
The like results for GATCGATATTTCGATC ((((((....)))))) were, in that order, 53.1 °C and -44.3 kcal/mol.
As for GCAGGAGGAAACTCTTGC (((.(((....))).))), the Tm in data set [1] turned out to be 46.7 °C. For the same sequence, in data set [2], the folding enthalpy is -34.8 kcal/mol.
The like results for GATCGAGACCTCGATC ((((((....)))))) were, in that order, 56.7 °C and -44.3 kcal/mol.
For GGCTCACCGAAAGGTGCC (((..(((....)))))), in data set [1], the Tm is 39.6 °C. In addition, the folding enthalpy in data set [2] is -10.9 kcal/mol.
As to GCGCACGGAAACGTGTGC ((.((((....)))).)), the Tm in data set [1] is 67.7 °C. Further, the folding enthalpy in data set [2] is -41 kcal/mol.
The like results for GATCGAGCTATCGATC ((((((....)))))) were, in that order, 58.4 °C and -43.4 kcal/mol.
The like results for GATCCCCAAAGGGATC ((((((....)))))) were, in that order, 59.7 °C and -33.5 kcal/mol.
The like results for CGCTCGGAAACGATGCG ((((((....))).))) were, in that order, 51.8 °C and -35.4 kcal/mol.
With GTGTACGGAAACGTACGC (.(((((....))))).), the Tm in data set [1] was determined as 55.1 °C. In addition, in data set [2], the folding enthalpy is -20.6 kcal/mol.
In the case of GCCAATCGAAAGATCGGC (((.(((....))).))), the Tm in data set [1] was 49.8 °C. Also, in data set [2], the folding enthalpy was -35.6 kcal/mol.
The like results for GATCCGAAGACGGATC ((((((....)))))) were, in that order, 54.7 °C and -37 kcal/mol.
As to GATCAGACTCCTGATC ((((((....)))))), the Tm in data set [1] amounted to 47.5 °C. Moreover, the folding enthalpy in data set [2] is -36.1 kcal/mol.
Turning to GCGCTGGGAAACTGGCGC ((((..(....)..)))), in data set [1], the Tm turned out to be 57.3 °C. In addition, the folding enthalpy in data set [2] is -49.8 kcal/mol.
As for GGTACAGGAAACTGTACC (((((((....))))))), the Tm in data set [1] was determined as 59.3 °C. Further, in data set [2], the folding enthalpy was -44.5 kcal/mol.
The like results for GGGCCGTCGAAAGACCCC (((..(((....)))))) were, in that order, 44.4 °C and -16.6 kcal/mol.
Consider GTTGGCGAAAGCCCAAC ((((((....))).))), for which the Tm in data set [1] came out at 50.7 °C. The folding enthalpy in data set [2] is -16.3 kcal/mol.
Regarding GACTGCACGAAAGTGGTC (((..(((....)))))), in data set [1], the Tm worked out at 35.3 °C. Besides, in data set [2], the folding enthalpy was -13.9 kcal/mol.
Regarding GCTGGAGAAATCCAGC ((((((....)))))), the Tm in data set [1] amounted to 62.9 °C. In addition, the folding enthalpy in data set [2] was -35.9 kcal/mol.
The like results for GCGGACGAAAGTCTACGC ((((((....)))..))) were, in that order, 52.2 °C and -28.8 kcal/mol.
For GGTGTCGGAAACGGCACC ((((.((....)).)))), in data set [1], the Tm was determined as 64.7 °C. Further, in data set [2], the folding enthalpy was -46.5 kcal/mol.
In the case of GATTACGGAAACGTAATC (((((((....))))))), the Tm in data set [1] is 55.5 °C. Besides, the folding enthalpy in data set [2] is -50.2 kcal/mol.
With GGCCTCGAAAGAGGCGCC ((((((....)))..))), in data set [1], the Tm worked out at 66.5 °C. The folding enthalpy in data set [2] is -6.36 kcal/mol.
For GCTGCGCGAAAGCTCCGC ((.(.((....)).).)), in data set [1], the Tm was 38.5 °C. Moreover, the folding enthalpy in data set [2] was -12.3 kcal/mol.
The like results for GATCCGTTTCGGATC ((((((...)))))) were, in that order, 63 °C and -38 kcal/mol.
The like results for GACAACGAAAGTTGGTC ((((((....))).))) were, in that order, 53.1 °C and -19.7 kcal/mol.
The like results for GATCAGTCGCTGATC ((((((...)))))) were, in that order, 49.8 °C and -29.6 kcal/mol.
With GCCACGCGAAAGCCAGGC (((..((....))..))), the Tm in data set [1] was determined as 50.2 °C. Further, the folding enthalpy in data set [2] is -22.7 kcal/mol.
The like results for GCCGAGGGAAACTTCGGC (((((.(....).))))) were, in that order, 56.8 °C and -46.2 kcal/mol.
On to GTGGACACGAAAGTGCAC (((..(((....)))))), for which the Tm in data set [1] came to 45 °C. Further, in data set [2], the folding enthalpy is -18.1 kcal/mol.
For the sequence CGCGGAAGCATCCGCG ((((((....)))))), the Tm in data set [1] came out at 60.3 °C. Moreover, the folding enthalpy in data set [2] is -27.5 kcal/mol.
The like results for GCAACGCGAAAGCCTGGC ((.(.((....)).).)) were, in that order, 30.8 °C and -6.76 kcal/mol.
Take GGGGTGGGAAACCGCCTC (.((.((....)).)).): in data set [1], the Tm was determined as 49.6 °C. For the same sequence, the folding enthalpy in data set [2] was -18.6 kcal/mol.
The like results for GCTGAAGGAAACTTCAGC (((((((....))))))) were, in that order, 62.4 °C and -41.1 kcal/mol.
On to GCGAACTTTCGC ((((....)))), for which, in data set [1], the Tm worked out at 51.1 °C. Further, the folding enthalpy in data set [2] is -20 kcal/mol.
In the case of GAGCAAGAAATTGCTC ((((((....)))))), in data set [1], the Tm was found to be 54.8 °C. For the same sequence, in data set [2], the folding enthalpy is -29.8 kcal/mol.
Turning to GATCACCACCGTGATC ((((((....)))))), in data set [1], the Tm came to 55.5 °C. Also, the folding enthalpy in data set [2] is -37.3 kcal/mol.
Turning to GATCAACAGATTGATC ((((((....)))))), the Tm in data set [1] is 40.4 °C. In data set [2], the folding enthalpy was -30.1 kcal/mol.
Consider GGCTTCCCGAAAGGGGCC (((..(((....)))))), for which, in data set [1], the Tm worked out at 48.2 °C. Also, in data set [2], the folding enthalpy is -17.7 kcal/mol.
The like results for GATCTTTGTAAGATC ((((((...)))))) were, in that order, 45.5 °C and -28.8 kcal/mol.
The like results for GATCGTGCGAAAGCAATC (((..(((....)))))) were, in that order, 23.5 °C and -6.96 kcal/mol.
The like results for GCCATCACGAAAGTGGGC (((..(((....)))))) were, in that order, 47.2 °C and -19.4 kcal/mol.
Take GTATTTCGAAAGAACTAC (((.(((....))).))): the Tm in data set [1] worked out at 31.7 °C. Moreover, the folding enthalpy in data set [2] is -19.2 kcal/mol.
With GCACACACGAAAGTGTGC (((..(((....)))))), the Tm in data set [1] was 57.7 °C. Besides, in data set [2], the folding enthalpy was -11.6 kcal/mol.
The like results for GGCAATCGAAAGATGCC (((.(((....)))))) were, in that order, 56.5 °C and -40.3 kcal/mol.
The like results for GCGGATGACCGC ((((....)))) were, in that order, 54.8 °C and -21.6 kcal/mol.
The like results for GTGGGCGCGAAAGCGCAC (((..(((....)))))) were, in that order, 67.9 °C and -16.4 kcal/mol.
GCAGTGCGAAAGCTCTGC ((((.((....)).)))): in data set [1], the Tm worked out at 65.8 °C. Moreover, the folding enthalpy in data set [2] is -40.3 kcal/mol.
The like results for GGCTTTCGAAAGAATGCC (((.(((....))).))) were, in that order, 54.8 °C and -41 kcal/mol.
As for GACAGTGCGAAAGCAGTC (((..(((....)))))), the Tm in data set [1] was 40.5 °C. The folding enthalpy in data set [2] is -13.3 kcal/mol.
Regarding GAGTCTGGAAACGGACTC (((((.(....).))))), in data set [1], the Tm was 52.3 °C. The folding enthalpy in data set [2] is -40.4 kcal/mol.
The like results for GCGATGCGAAAGCATAGC ((.((((....)))).)) were, in that order, 66.7 °C and -31.1 kcal/mol.
The like results for GATCAAGGTGTTGATC ((((((....)))))) were, in that order, 46.1 °C and -31.7 kcal/mol.
The like results for GGGCTGGGAAACCGGTCC ((.(.((....)).).)) were, in that order, 49.2 °C and -44.6 kcal/mol.
For GATCACGTGAGTGATC ((((((....)))))), the Tm in data set [1] is 69.2 °C. The folding enthalpy in data set [2] was -28.4 kcal/mol.
The like results for GTGTACGAAAGTAGACAC ((((((....)))..))) were, in that order, 40.8 °C and -22.7 kcal/mol.
For the sequence GTTGTTGCGAAAGCAAAC (((..(((....)))))), the Tm in data set [1] worked out at 53.1 °C. Besides, the folding enthalpy in data set [2] is -21.7 kcal/mol.
The like results for GTTGCCCGAAAGGGGAAC (((.(((....))).))) were, in that order, 62.1 °C and -34.2 kcal/mol.
The like results for GCTCGGGGAAACTCGAGC (((((.(....).))))) were, in that order, 58.5 °C and -44.2 kcal/mol.
Regarding GGACGCGAAAGCGAGTCC ((((((....)))..))), the Tm in data set [1] came to 55.4 °C. In addition, the folding enthalpy in data set [2] is -21 kcal/mol.
Consider GGATAAACGAAAGTTTCC (((..(((....)))))), for which the Tm in data set [1] turned out to be 27.7 °C. In data set [2], the folding enthalpy was -17.1 kcal/mol.
Take GCGAGATATCGC ((((....)))): the Tm in data set [1] came to 56.9 °C. The folding enthalpy in data set [2] is -24.3 kcal/mol.
